From publication PMC6500982 (Cancer Science, 2019)

Experiment: Safety and tolerability
Format: in vivo, human
Procedure, shortened: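 Patients (enrolled January 2015–February 2016) received oral test compound in four cohorts: 160, 320 or 480 mg QD, or 300 mg BID. Dosing continued until progression, unacceptable AEs or consent withdrawal. AEs were graded by CTCAE v4.0, alongside laboratory tests, vital signs and ECGs. The safety population was all patients receiving ≥1 dose.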

Compound: CC#CC(=O)N1CC[C@@H](n2c(=O)n(-c3ccc(Oc4ccccc4)cc3)c3c(N)ncnc32)C1 [tirabrutinib]
- All AEs, Any grade (160 mg QD N = 3): 3 (100.0) n (%)
- All AEs, Grade ≥3 (160 mg QD N = 3): 1 (33.3) n (%)
- Anemia, Any grade (160 mg QD N = 3): 0 n (%)
- Anemia, Grade ≥3 (160 mg QD N = 3): 0 n (%)
- Arthralgia, Any grade (160 mg QD N = 3): 1 (33.3) n (%)
- Arthralgia, Grade ≥3 (160 mg QD N = 3): 0 n (%)
- Aspartate aminotransferase increased, Any grade (160 mg QD N = 3): 0 n (%)
- Aspartate aminotransferase increased, Grade ≥3 (160 mg QD N = 3): 0 n (%)
- Constipation, Any grade (160 mg QD N = 3): 0 n (%)
- Constipation, Grade ≥3 (160 mg QD N = 3): 0 n (%)
- Cystitis, Any grade (160 mg QD N = 3): 0 n (%)
- Cystitis, Grade ≥3 (160 mg QD N = 3): 0 n (%)
- Diarrhea, Any grade (160 mg QD N = 3): 0 n (%)
- Diarrhea, Grade ≥3 (160 mg QD N = 3): 0 n (%)
- Dysgeusia, Any grade (160 mg QD N = 3): 0 n (%)
- Dysgeusia, Grade ≥3 (160 mg QD N = 3): 0 n (%)
- Gamma‐glutamyltransferase increased, Any grade (160 mg QD N = 3): 0 n (%)
- Gamma‐glutamyltransferase increased, Grade ≥3 (160 mg QD N = 3): 0 n (%)
- Headache, Any grade (160 mg QD N = 3): 1 (33.3) n (%)
- Headache, Grade ≥3 (160 mg QD N = 3): 0 n (%)
- Hypokalemia, Any grade (160 mg QD N = 3): 0 n (%)
- Hypokalemia, Grade ≥3 (160 mg QD N = 3): 0 n (%)
- Hypophosphatemia, Any grade (160 mg QD N = 3): 0 n (%)
- Hypophosphatemia, Grade ≥3 (160 mg QD N = 3): 0 n (%)
- Insomnia, Any grade (160 mg QD N = 3): 0 n (%)
- Insomnia, Grade ≥3 (160 mg QD N = 3): 0 n (%)
- Leukopenia, Any grade (160 mg QD N = 3): 0 n (%)
- Leukopenia, Grade ≥3 (160 mg QD N = 3): 0 n (%)
- Lymphopenia, Any grade (160 mg QD N = 3): 0 n (%)
- Lymphopenia, Grade ≥3 (160 mg QD N = 3): 0 n (%)
- Malaise, Any grade (160 mg QD N = 3): 2 (66.7) n (%)
- Malaise, Grade ≥3 (160 mg QD N = 3): 0 n (%)
- Myalgia, Any grade (160 mg QD N = 3): 2 (66.7) n (%)
- Myalgia, Grade ≥3 (160 mg QD N = 3): 0 n (%)
- Nasopharyngitis, Any grade (160 mg QD N = 3): 1 (33.3) n (%)
- Nasopharyngitis, Grade ≥3 (160 mg QD N = 3): 0 n (%)
- Nausea, Any grade (160 mg QD N = 3): 0 n (%)
- Nausea, Grade ≥3 (160 mg QD N = 3): 0 n (%)
- Neutropenia, Any grade (160 mg QD N = 3): 1 (33.3) n (%)
- Neutropenia, Grade ≥3 (160 mg QD N = 3): 1 (33.3) n (%)
- Pharyngitis, Any grade (160 mg QD N = 3): 1 (33.3) n (%)
- Pharyngitis, Grade ≥3 (160 mg QD N = 3): 0 n (%)
- Pyrexia, Any grade (160 mg QD N = 3): 0 n (%)
- Pyrexia, Grade ≥3 (160 mg QD N = 3): 0 n (%)
- Rash, Any grade (160 mg QD N = 3): 1 (33.3) n (%)
- Rash, Grade ≥3 (160 mg QD N = 3): 0 n (%)
- Thrombocytopenia, Any grade (160 mg QD N = 3): 0 n (%)
- Thrombocytopenia, Grade ≥3 (160 mg QD N = 3): 0 n (%)
- Upper respiratory tract inflammation, Any grade (160 mg QD N = 3): 1 (33.3) n (%)
- Upper respiratory tract inflammation, Grade ≥3 (160 mg QD N = 3): 0 n (%)
- Vomiting, Any grade (160 mg QD N = 3): 0 n (%)
- Vomiting, Grade ≥3 (160 mg QD N = 3): 0 n (%)
- All AEs, Any grade (300 mg BID N = 7): 7 (100.0) n (%)
- All AEs, Grade ≥3 (300 mg BID N = 7): 3 (42.9) n (%)
- Anemia, Any grade (300 mg BID N = 7): 1 (14.3) n (%)
- Anemia, Grade ≥3 (300 mg BID N = 7): 1 (14.3) n (%)
- Arthralgia, Any grade (300 mg BID N = 7): 1 (14.3) n (%)
- Arthralgia, Grade ≥3 (300 mg BID N = 7): 0 n (%)
- Aspartate aminotransferase increased, Any grade (300 mg BID N = 7): 1 (14.3) n (%)
- Aspartate aminotransferase increased, Grade ≥3 (300 mg BID N = 7): 0 n (%)
- Constipation, Any grade (300 mg BID N = 7): 1 (14.3) n (%)
- Constipation, Grade ≥3 (300 mg BID N = 7): 0 n (%)
- Cystitis, Any grade (300 mg BID N = 7): 1 (14.3) n (%)
- Cystitis, Grade ≥3 (300 mg BID N = 7): 0 n (%)
- Diarrhea, Any grade (300 mg BID N = 7): 2 (28.6) n (%)
- Diarrhea, Grade ≥3 (300 mg BID N = 7): 0 n (%)
- Dysgeusia, Any grade (300 mg BID N = 7): 1 (14.3) n (%)
- Dysgeusia, Grade ≥3 (300 mg BID N = 7): 0 n (%)
- Gamma‐glutamyltransferase increased, Any grade (300 mg BID N = 7): 1 (14.3) n (%)
- Gamma‐glutamyltransferase increased, Grade ≥3 (300 mg BID N = 7): 0 n (%)
- Headache, Any grade (300 mg BID N = 7): 1 (14.3) n (%)
- Headache, Grade ≥3 (300 mg BID N = 7): 0 n (%)
- Hypokalemia, Any grade (300 mg BID N = 7): 0 n (%)
- Hypokalemia, Grade ≥3 (300 mg BID N = 7): 0 n (%)
- Hypophosphatemia, Any grade (300 mg BID N = 7): 0 n (%)
- Hypophosphatemia, Grade ≥3 (300 mg BID N = 7): 0 n (%)
- Insomnia, Any grade (300 mg BID N = 7): 3 (42.9) n (%)
- Insomnia, Grade ≥3 (300 mg BID N = 7): 0 n (%)
- Leukopenia, Any grade (300 mg BID N = 7): 0 n (%)
- Leukopenia, Grade ≥3 (300 mg BID N = 7): 0 n (%)
- Lymphopenia, Any grade (300 mg BID N = 7): 0 n (%)
- Lymphopenia, Grade ≥3 (300 mg BID N = 7): 0 n (%)
- Malaise, Any grade (300 mg BID N = 7): 0 n (%)
- Malaise, Grade ≥3 (300 mg BID N = 7): 0 n (%)
- Myalgia, Any grade (300 mg BID N = 7): 0 n (%)
- Myalgia, Grade ≥3 (300 mg BID N = 7): 0 n (%)
- Nasopharyngitis, Any grade (300 mg BID N = 7): 1 (14.3) n (%)
- Nasopharyngitis, Grade ≥3 (300 mg BID N = 7): 0 n (%)
- Nausea, Any grade (300 mg BID N = 7): 2 (28.6) n (%)
- Nausea, Grade ≥3 (300 mg BID N = 7): 0 n (%)
- Neutropenia, Any grade (300 mg BID N = 7): 0 n (%)
- Neutropenia, Grade ≥3 (300 mg BID N = 7): 0 n (%)
- Pharyngitis, Any grade (300 mg BID N = 7): 1 (14.3) n (%)
- Pharyngitis, Grade ≥3 (300 mg BID N = 7): 0 n (%)
- Pyrexia, Any grade (300 mg BID N = 7): 2 (28.6) n (%)
- Pyrexia, Grade ≥3 (300 mg BID N = 7): 0 n (%)
- Rash, Any grade (300 mg BID N = 7): 1 (14.3) n (%)
- Rash, Grade ≥3 (300 mg BID N = 7): 0 n (%)
- Thrombocytopenia, Any grade (300 mg BID N = 7): 0 n (%)
- Thrombocytopenia, Grade ≥3 (300 mg BID N = 7): 0 n (%)
- Upper respiratory tract inflammation, Any grade (300 mg BID N = 7): 0 n (%)
- Upper respiratory tract inflammation, Grade ≥3 (300 mg BID N = 7): 0 n (%)
- Vomiting, Any grade (300 mg BID N = 7): 2 (28.6) n (%)
- Vomiting, Grade ≥3 (300 mg BID N = 7): 0 n (%)
- All AEs, Any grade (320 mg QD N = 3): 3 (100.0) n (%)
- All AEs, Grade ≥3 (320 mg QD N = 3): 2 (66.7) n (%)
- Anemia, Any grade (320 mg QD N = 3): 0 n (%)
- Anemia, Grade ≥3 (320 mg QD N = 3): 0 n (%)
- Arthralgia, Any grade (320 mg QD N = 3): 1 (33.3) n (%)
- Arthralgia, Grade ≥3 (320 mg QD N = 3): 0 n (%)
- Aspartate aminotransferase increased, Any grade (320 mg QD N = 3): 0 n (%)
- Aspartate aminotransferase increased, Grade ≥3 (320 mg QD N = 3): 0 n (%)
- Constipation, Any grade (320 mg QD N = 3): 1 (33.3) n (%)
- Constipation, Grade ≥3 (320 mg QD N = 3): 0 n (%)
- Cystitis, Any grade (320 mg QD N = 3): 1 (33.3) n (%)
- Cystitis, Grade ≥3 (320 mg QD N = 3): 0 n (%)
- Diarrhea, Any grade (320 mg QD N = 3): 1 (33.3) n (%)
- Diarrhea, Grade ≥3 (320 mg QD N = 3): 0 n (%)
- Dysgeusia, Any grade (320 mg QD N = 3): 0 n (%)
- Dysgeusia, Grade ≥3 (320 mg QD N = 3): 0 n (%)
- Gamma‐glutamyltransferase increased, Any grade (320 mg QD N = 3): 1 (33.3) n (%)
- Gamma‐glutamyltransferase increased, Grade ≥3 (320 mg QD N = 3): 0 n (%)
- Headache, Any grade (320 mg QD N = 3): 0 n (%)
- Headache, Grade ≥3 (320 mg QD N = 3): 0 n (%)
- Hypokalemia, Any grade (320 mg QD N = 3): 0 n (%)
- Hypokalemia, Grade ≥3 (320 mg QD N = 3): 0 n (%)
- Hypophosphatemia, Any grade (320 mg QD N = 3): 0 n (%)
- Hypophosphatemia, Grade ≥3 (320 mg QD N = 3): 0 n (%)
- Insomnia, Any grade (320 mg QD N = 3): 0 n (%)
- Insomnia, Grade ≥3 (320 mg QD N = 3): 0 n (%)
- Leukopenia, Any grade (320 mg QD N = 3): 2 (66.7) n (%)
- Leukopenia, Grade ≥3 (320 mg QD N = 3): 2 (66.7) n (%)
- Lymphopenia, Any grade (320 mg QD N = 3): 1 (33.3) n (%)
- Lymphopenia, Grade ≥3 (320 mg QD N = 3): 1 (33.3) n (%)
- Malaise, Any grade (320 mg QD N = 3): 0 n (%)
- Malaise, Grade ≥3 (320 mg QD N = 3): 0 n (%)
